Source: ChEMBL document CHEMBL1255406, “Production of a class II two-component lantibiotic of Streptococcus pneumoniae using the class I nisin synthetic machinery and leader sequence” (2010)
Converted amounts (≈) assume the structure as drawn. The source made the active and inactive calls. No cut-off for these calls is given here. Peptide text beside a SMILES is read from it.

How the values were obtained:
[1] = tested on: Micrococcus flavus; assay: Antimicrobial activity against Micrococcus flavus assessed as growth inhibition; type: functional
Outline: (§1)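 Broth microdilution MIC in GM17 in 96-well plates. Overnight M. flavus culture diluted 1:50 and grown to OD600 0.2, then 150 µl culture mixed with 50 µl medium containing serial peptide concentrations. Incubated overnight at a temperature suited to the strain (M. flavus grown at 30°C), with OD600 read every 30 min. MIC is the lowest concentration inhibiting growth, read when untreated cells reach half-maximal OD. At least triplicate.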

[2] = tested on: Streptococcus pneumoniae; assay: Antimicrobial activity against Streptococcus pneumoniae assessed as growth inhibition in presence of leucine aminopeptidase; type: functional, organism-based
Outline: (§2)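 Leader cleaved by 30 min incubation at 37°C with leucine aminopeptidase in phosphate buffer, pH 7.4. Strains in GM17 at 37°C, diluted 1:50 from overnight and grown to OD600 0.2, then mixed with peptide dilutions. OD600 monitored every 30 min. MIC = lowest concentration inhibiting growth, read when untreated cultures reach half-maximal OD. At least triplicate.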

[3] = tested on: Micrococcus flavus; assay: Antimicrobial activity against Micrococcus flavus assessed as growth inhibition in presence of trypsin; type: functional; outline: as §1
[4] = tested on: Streptococcus mitis; assay: Antimicrobial activity against Streptococcus mitis assessed as growth inhibition in presence of leucine aminopeptidase; type: functional, organism-based; outline: as §2
[5] = tested on: Staphylococcus aureus; assay: Antimicrobial activity against Staphylococcus aureus assessed as growth inhibition in presence of trypsin; type: functional, organism-based
Outline: (§3)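 Strains in GM17 at 37°C, diluted 1:50 from overnight and grown to OD600 0.2, then exposed to peptide dilutions. OD600 read every 30 min. MIC = lowest inhibiting concentration when untreated cells reach half-maximal OD. At least triplicate.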

[6] = tested on: Micrococcus flavus; assay: Antimicrobial activity against Micrococcus flavus assessed as growth inhibition in presence of leucine aminopeptidase; type: functional; outline: as §1
[7] = tested on: Streptococcus mitis; assay: Antimicrobial activity against Streptococcus mitis assessed as growth inhibition in presence of trypsin; type: functional, organism-based; outline: as §3
[8] = tested on: Enterococcus faecalis; assay: Antimicrobial activity against Enterococcus faecalis assessed as growth inhibition in presence of leucine aminopeptidase; type: functional, organism-based; outline: as §2
[9] = tested on: Streptococcus pneumoniae; assay: Antimicrobial activity against Streptococcus pneumoniae assessed as growth inhibition in presence of trypsin; type: functional, organism-based; outline: as §3
[10] = tested on: Enterococcus faecalis; assay: Antimicrobial activity against Enterococcus faecalis assessed as growth inhibition in presence of trypsin; type: functional, organism-based; outline: as §3
[11] = tested on: Staphylococcus aureus; assay: Antimicrobial activity against Staphylococcus aureus assessed as growth inhibition in presence of leucine aminopeptidase; type: functional, organism-based; outline: as §2

Row | Compound | MIC [1] | growth inhibition (GI) [2] | MIC [3] | growth inhibition (GI) [4] | growth inhibition (GI) [5] | MIC [6] | growth inhibition (GI) [7] | growth inhibition (GI) [8] | growth inhibition (GI) [9] | growth inhibition (GI) [10] | growth inhibition (GI) [11]
1 | CC[C@H](C)[C@H](NC(=O)[C@H](Cc1ccccc1)NC(=O)[C@H](CO)NC(=O)[C@H](CC(C)C)NC(=O)[C@@H](NC(=O)[C@H](C)NC(=O)[C@H](CO)NC(=O)[C@H](CS)NC(=O)[C@@H](NC(=O)[C@@H](NC(=O)[C@@H](NC(=O)[C@@H](N)CO)[C@@H](C)O)[C@@H](C)CC)[C@@H](C)CC)[C@@H](C)O)C(=O)N[C@@H](C)C(=O)N[C@@H](CO)C(=O)N[C@@H](Cc1ccc(O)cc1)C(=O)N[C@@H](CC(C)C)C(=O)NCC(=O)N[C@@H](CO)C(=O)N[C@@H](C)C(=O)N[C@@H](CCC(N)=O)C(=O)N[C@H](C(=O)N[C@@H](CCCNC(=N)N)C(=O)N[C@@H](CS)C(=O)NCC(=O)N[C@@H](CCCCN)C(=O)N[C@@H](CC(=O)O)C(=O)N[C@@H](CC(N)=O)C(=O)N[C@@H](CCCCN)C(=O)N[C@@H](CCCCN)C(=O)N[C@@H](CCCCN)C(=O)O)[C@@H](C)O (H-STIICSATLSFIASYLGSAQTRCGKDNKKK-OH) | 85 µM (≈ 271 µg/mL) | inactive | 10 µM | inactive | inactive | 8.5 µM | inactive | inactive | inactive | inactive | inactive
2 | C=C(NC(=O)[C@H](NC(=O)[C@@H](Cc1cnc[nH]1)NC(=O)[C@H](NC(=O)[C@@H](CO)NC(=O)[C@H]1CS[C@H](C)[C@@H]2NC(=O)[C@@H](C)NC(=O)[C@@H](NC(=O)[C@@H](CCCCN)NC(=O)[C@@H](CCSC)NC(=O)[C@@H](CC(N)=O)[C@H]3CS[C@H](C)[C@H](NC(=O)[C@@H](CCCCN)NC(=O)[C@H]4CS[C@H](C)[C@H](NC(=O)[C@H]5CSC[C@H](NC(=O)/C(=C/C)NC(=O)[C@H](N)[C@H](C)CC)C(=O)N[C@H]([C@H](C)CC)C(=O)NC(=C)C(=O)N[C@H](CC(C)C)C(=O)N5)C(=O)N5CCC[C@@H]5C(=O)NCC(=O)N4)C(=O)NCC(=O)N[C@H](C)C(=O)N[C@H](CC(C)C)C(=O)N[C@H](CCSC)C(=O)NCC(=O)N3)[C@@H](C)SC[C@@H](NC2=O)C(=O)N[C@H](Cc2cnc[nH]2)C(=O)N1)[C@H](C)CC)C(C)C)C(=O)N[C@H](CCCCN)C(=O)O [PRENISIN] | 20 µM (≈ 66.2 µg/mL) | – | 0.004 µM | – | – | – | – | – | – | – | –
3 | CC[C@H](C)[C@H](NC(=O)CNC(=O)[C@H](CO)NC(=O)[C@@H](NC(=O)[C@H](C)NC(=O)[C@H](C)NC(=O)[C@H](CO)NC(=O)[C@@H](NC(=O)[C@H](CS)NC(=O)[C@@H](NC(=O)[C@H](CCCCN)NC(=O)[C@H](CO)NC(=O)[C@H](CO)NC(=O)[C@H](C)NC(=O)[C@H](C)NC(=O)[C@H](C)NC(=O)[C@H](CO)NC(=O)[C@H](CCCCN)NC(=O)[C@H](CC(C)C)NC(=O)[C@@H](NC(=O)[C@@H](NC(=O)[C@@H]1CCCN1C(=O)[C@@H](NC(=O)[C@@H]1CCCN1C(=O)[C@@H](NC(=O)[C@@H](N)Cc1c[nH]c2ccccc12)[C@@H](C)O)[C@@H](C)O)[C@@H](C)CC)[C@@H](C)CC)C(C)C)[C@@H](C)CC)C(C)C)C(=O)NCC(=O)NCC(=O)N[C@@H](CC(C)C)C(=O)N[C@H](C(=O)N[C@@H](CO)C(=O)N[C@@H](Cc1ccc(O)cc1)C(=O)N[C@@H](CC(N)=O)C(=O)N[C@@H](CC(N)=O)C(=O)N[C@@H](CC(=O)O)C(=O)N[C@@H](CS)C(=O)N[C@@H](CC(C)C)C(=O)NCC(=O)O)C(C)C (H-WTPTPIILKSAAASSKVCISAAVSGIGGLVSYNNDCLG-OH) | 80 µM (≈ 301 µg/mL) | inactive | 0.6 µM | inactive | inactive | – | inactive | inactive | inactive | inactive | inactive
